In ChEMBL document CHEMBL2331412, “Oxo-heterocyclic fused naphthalimides as antitumor agents: synthesis and biological evaluation” (Eur J Med Chem, 2013):
Calls of active or inactive are those of the source. No cut-off for these calls is given here.

Columns and labels:
[1] = Cytotoxicity against human LO2 cells by SRB assay; type: cell-based; details: L02
A549 = experiment: Cytotoxicity against human A549 cells by SRB assay; type: functional, cell-based
P388 = experiment: Cytotoxicity against mouse P388 cells by tetrazolium-formazan assay; type: functional, cell-based
Bos taurus [2] = organism: Bos taurus; experiment: Inhibition of calf thymus topoisomerase 1-mediated pBR322 relaxation at 100 uM after 30 mins by agarose gel electrophoresis
Method in brief: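 Topoisomerase I and compound were incubated 30 min at 37 °C in topo I buffer with 0.01% BSA. Reactions were stopped with SDS and loading dye, then run on 0.8% agarose in TAE for 35 min at 120 V, stained with ethidium bromide and imaged under UV.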

[3] = target: DNA topoisomerase 2-alpha (Homo sapiens) (UniProt P11388); experiment: Inhibition of human topoisomerase 2a-mediated kinetoplast decatenation at 100 uM after 30 mins by agarose gel electrophoresis
Method in brief: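 ATP-dependent kDNA decatenation by 1 unit human topo IIα. Incubated 30 min at 37 °C in 50 mM Tris-HCl pH 8, 150 mM NaCl, 10 mM MgCl2, 2 mM ATP and 0.5 mM DTT. Stopped with SDS, run on 0.8% agarose in TAE for 50 min at 120 V, stained with ethidium bromide and imaged under UV.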

[4] = Binding affinity to Poly(dAdT).Poly(dAdT) (unknown origin)
Method in brief: (§1)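 Fluorescence titration in 20 mM sodium phosphate pH 7.0 at 20 ± 1 °C. Compound held at 3 × 10^-6 M while polydeoxynucleotide was varied from 0 to 6.32 × 10^-5 M. Ka was obtained by nonlinear curve fitting of the data. The ratio line is the GC-polymer Ka divided by the AT-polymer Ka.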

[5] = Binding affinity to Poly(dGdC).Poly(dGdC) (unknown origin); method in brief: as §1
DNA [6] = experiment: Binding affinity to calf thymus DNA at 20 uM by circular dichroism analysis; type: nucleic-acid assay; details: Bos taurus
Method in brief: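 Circular dichroism spectra of compound with calf thymus DNA in 20 mM Tris-HCl pH 7.5 containing 1% DMSO (v/v). Recorded in a 1 cm quartz cell over 240–300 nm.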

DNA [7] = experiment: Binding affinity to calf thymus DNA at 20 uM after 1 hr by fluorimetric analysis; type: nucleic-acid assay; details: Bos taurus; 10 uM; in the assay text read “at 10 uM” for “at 20 uM”
Method in brief: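 Fluorescence quenching with increasing calf thymus DNA in 20 mM Tris-HCl pH 7.5 containing 1% DMSO (v/v). Mixtures were stirred for 1 h at 25 °C in the dark before each spectrum was recorded. Kb came from nonlinear fitting of fluorescence intensity against DNA concentration.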

[8] = Selectivity ratio of Ka for Poly(dGdC).Poly(dGdC) (unknwon origin) to Ka for Poly(dAdT).Poly(dAdT) (unknown origin); method in brief: as §1
Bos taurus [9] = organism: Bos taurus; experiment: Inhibition of calf thymus topoisomerase 1-mediated pBR322 relaxation at 200 uM after 30 mins by agarose gel electrophoresis
Method in brief: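 Topoisomerase I and compound incubated 30 min at 37 °C in topoisomerase I buffer with 0.01% BSA. Reactions were stopped with 10% SDS and loading dye. Products were resolved on a 0.8% agarose gel in TAE for 35 min at 120 V, stained with ethidium bromide at room temperature and photographed under UV.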

[10] = Binding affinity to 5'ATGCGCAT3'/3'TACGCGTA5' (unknown origin)
[11] = Binding affinity to 5'ACGCCT3'/3'TGCGGA5' (unknown origin)
[12] = Binding affinity to 5'ACCGGT3'/3'TGGCCA5' (unknown origin)
[13] = Binding affinity to 5'TGCGCA3'/3'ACGCGT5' (unknown origin)
[14] = Binding affinity to 5'ACCCCT3'/3'TGGGGA5' (unknown origin)
[15] = Binding affinity to 5'ACGGCT3'/3'TGCCGA5'(unknown origin)
[16] = Binding affinity to 5'TGGCGA3'/3'ACCGCT5' (unknown origin)
[17] = Binding affinity to 5'ACCCGT3'/3'TGGGCA5' (unknown origin)

Sequence of DNA topoisomerase 2-alpha (Homo sapiens) (P11388 whole entry): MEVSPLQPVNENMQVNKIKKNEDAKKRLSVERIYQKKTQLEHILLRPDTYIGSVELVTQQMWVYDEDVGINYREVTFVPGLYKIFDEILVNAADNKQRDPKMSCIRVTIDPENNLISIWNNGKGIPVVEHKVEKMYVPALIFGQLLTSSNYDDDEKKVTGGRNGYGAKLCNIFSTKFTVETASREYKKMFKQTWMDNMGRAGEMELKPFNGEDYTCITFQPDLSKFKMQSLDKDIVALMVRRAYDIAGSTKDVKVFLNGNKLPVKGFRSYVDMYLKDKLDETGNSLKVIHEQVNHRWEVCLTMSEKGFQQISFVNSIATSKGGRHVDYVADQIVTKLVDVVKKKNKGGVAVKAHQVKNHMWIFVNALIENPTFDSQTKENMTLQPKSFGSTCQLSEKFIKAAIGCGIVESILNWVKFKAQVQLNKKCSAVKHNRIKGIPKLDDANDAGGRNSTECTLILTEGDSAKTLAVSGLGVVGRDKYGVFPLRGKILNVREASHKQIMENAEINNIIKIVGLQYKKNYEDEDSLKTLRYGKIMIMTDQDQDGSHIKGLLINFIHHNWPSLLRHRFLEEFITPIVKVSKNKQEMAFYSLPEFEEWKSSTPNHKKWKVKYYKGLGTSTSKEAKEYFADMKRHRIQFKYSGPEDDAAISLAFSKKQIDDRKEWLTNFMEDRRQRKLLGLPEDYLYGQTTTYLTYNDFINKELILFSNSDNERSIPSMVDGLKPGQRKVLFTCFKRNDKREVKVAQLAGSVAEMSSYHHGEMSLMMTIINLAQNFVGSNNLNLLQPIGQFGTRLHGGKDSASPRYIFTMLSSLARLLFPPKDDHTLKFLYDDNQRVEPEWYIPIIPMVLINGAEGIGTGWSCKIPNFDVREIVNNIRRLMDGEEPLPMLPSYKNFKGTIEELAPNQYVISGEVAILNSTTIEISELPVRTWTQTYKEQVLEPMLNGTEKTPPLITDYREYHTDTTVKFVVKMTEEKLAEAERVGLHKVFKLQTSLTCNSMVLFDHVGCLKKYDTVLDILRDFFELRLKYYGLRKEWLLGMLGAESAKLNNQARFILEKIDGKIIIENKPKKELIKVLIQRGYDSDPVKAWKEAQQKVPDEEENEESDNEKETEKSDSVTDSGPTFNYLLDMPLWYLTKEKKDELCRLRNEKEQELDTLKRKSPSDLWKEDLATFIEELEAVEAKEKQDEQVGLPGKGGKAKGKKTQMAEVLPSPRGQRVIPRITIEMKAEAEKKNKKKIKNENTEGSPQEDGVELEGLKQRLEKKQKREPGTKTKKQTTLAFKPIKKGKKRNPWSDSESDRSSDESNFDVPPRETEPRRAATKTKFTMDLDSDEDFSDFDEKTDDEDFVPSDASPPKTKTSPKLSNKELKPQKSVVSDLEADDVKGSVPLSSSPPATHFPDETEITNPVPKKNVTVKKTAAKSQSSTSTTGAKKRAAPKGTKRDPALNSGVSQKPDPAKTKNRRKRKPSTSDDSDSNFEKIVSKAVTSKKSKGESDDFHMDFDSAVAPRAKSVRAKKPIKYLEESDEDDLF

SMILES | IC50 [1] [nM] | IC50 (A549) [nM] | IC50 (P388) [nM] | other results
CN(C)CCCn1c(=O)c2ccc3oc4ccccc4c4ccc(c1=O)c2c34 | 10300 | 98300 | 3500 | –
O=C1c2cccc3c2c(cc2c4ccccc4sc32)C(=O)N1CCN1CCNCC1 | – | 11800 | 72400 | –
CN(C)CCN1C(=O)c2cccc3c2c(cc2nc(-c4ccc([N+](=O)[O-])cc4)oc23)C1=O | > 100000 | 17800 | 100000 | –
COc1cc([C@@H]2c3cc4c(cc3[C@@H](O[C@@H]3O[C@@H]5CO[C@@H](C)O[C@H]5[C@H](O)[C@H]3O)[C@H]3COC(=O)[C@H]23)OCO4)cc(OC)c1O | – | – | – | Topoisomerase 1 relaxation inhibition (qualitative) (Bos taurus [2]): Active; Inhibition (qualitative) [3]: Active
Cc1ccc(-c2nc3cc4c5c(cccc5c3o2)C(=O)N(CCN(C)C)C4=O)cc1 | 6700 | 34700 | 19300 | –
COc1ccccc1-c1nc2cc3c4c(cccc4c2o1)C(=O)N(CCN(C)C)C3=O | 1900 | 890 | 1300 | –
CN(C)CCN1C(=O)c2cccc3c2c(cc2c4ccccc4oc32)C1=O | 5000 | 360 | 650 | Topoisomerase 1 relaxation inhibition (qualitative) (Bos taurus [2]): Active; Ka [4]: 5 ×10⁶ /M; Ka [5]: 6.36 ×10⁶ /M; Inhibition (qualitative) [3]: Active; Activity (DNA [6]): Active; Ka (DNA [7]): 2.89 ×10⁵ /M
CN(C)CCN1C(=O)c2cccc3cc(N)cc(c23)C1=O [AMONAFIDE] | 5000 | – | – | Inhibition (qualitative) [3]: Active
O=c1c2ccc3sc4ccccc4c4ccc(c(=O)n1CCN1CCNCC1)c2c34 | – | 100000 | > 100000 | –
CCCCN1C(=O)c2cccc3c2c(cc2c4ccccc4oc32)C1=O | > 100000 | 1400 | > 100000 | –
CN(C)CCN1C(=O)c2cccc3c2c(cc2nc(-c4ccccc4)oc23)C1=O | 3000 | 530 | 2500 | –
CCCCn1c(=O)c2ccc3sc4ccccc4c4ccc(c1=O)c2c34 | – | 870 | 1200 | –
CN(C)CCCN1C(=O)c2cccc3c2c(cc2c4ccccc4oc32)C1=O | 6600 | 740 | 170 | –
CN(C)CCN1C(=O)c2cccc3c2c(cc2c4ccccc4sc32)C1=O | 900 | – | – | Topoisomerase 1 relaxation inhibition (qualitative) (Bos taurus [2]): Active; Ka [4]: 8 ×10⁶ /M; Ka [5]: 7.6 ×10⁷ /M; Inhibition (qualitative) [3]: Active; Selectivity ratio [8]: 10; Activity (DNA [6]): Active; Ka (DNA [7]): 1.1 ×10⁵ /M
Cc1ccc(-c2nc3cc4c5c(cccc5c3s2)C(=O)N(CCN(C)C)C4=O)cc1 | – | 420 | 620 | –
CCCCN1C(=O)c2cccc3c2c(cc2c4ccccc4sc32)C1=O | – | 1350 | 740 | –
CN(C)CCN1C(=O)c2cccc3c2c(cc2nc(-c4ccccc4)sc23)C1=O | – | 85 | 660 | –
O=c1c2ccc3oc4ccccc4c4ccc(c(=O)n1CCN1CCNCC1)c2c34 | 11500 | 29000 | 4520 | –
CC[C@@]1(O)C(=O)OCc2c1cc1n(c2=O)Cc2cc3ccccc3nc2-1 | – | – | – | inhibition (Bos taurus [9]): Active
CN(C)CCn1c(=O)c2ccc3oc4ccccc4c4ccc(c1=O)c2c34 | 4100 | 610 | 1110 | Topoisomerase 1 relaxation inhibition (qualitative) (Bos taurus [2]): Active; Ka [4]: 1.32 ×10⁵ /M; Ka [10]: 8 ×10⁴ /M; Ka [11]: 6.9 ×10³ /M; Ka [5]: 6.89 ×10⁵ /M; Ka [12]: 1.12 ×10⁵ /M; Ka [13]: 1.28 ×10⁵ /M; Ka [14]: 1.72 ×10⁵ /M; Inhibition (qualitative) [3]: Active; Ka [15]: 5.9 ×10³ /M; Activity (DNA [6]): Active; Ka [16]: 8.4 ×10⁴ /M; Ka (DNA [7]): 1.45 ×10⁵ /M; Ka [17]: 1.2 ×10⁴ /M
COc1ccc(-c2nc3cc4c5c(cccc5c3s2)C(=O)N(CCN(C)C)C4=O)cc1 | – | 16 | 430 | –
CN(C)CCCN1C(=O)c2cccc3c2c(cc2c4ccccc4sc32)C1=O | – | 250 | 320 | –
CN(C)CCCn1c(=O)c2ccc3sc4ccccc4c4ccc(c1=O)c2c34 | – | 190 | 630 | –
CCCCn1c(=O)c2ccc3oc4ccccc4c4ccc(c1=O)c2c34 | > 100000 | 5390 | > 100000 | –
CN(C)CCN1C(=O)c2cccc3c2c(cc2nc(-c4ccc(Cl)cc4)oc23)C1=O | > 100000 | 72400 | 20100 | –
COc1ccc(-c2nc3cc4c5c(cccc5c3o2)C(=O)N(CCN(C)C)C4=O)cc1 | 3400 | 6600 | 1290 | –
CN(C)CCn1c(=O)c2ccc3sc4ccccc4c4ccc(c1=O)c2c34 | 4100 | – | – | Topoisomerase 1 relaxation inhibition (qualitative) (Bos taurus [2]): Active; Ka [4]: 4.48 ×10⁵ /M; Ka [10]: 4.76 ×10⁵ /M; Ka [11]: 1.92 ×10⁵ /M; Ka [5]: 4.76 ×10⁶ /M; Ka [12]: 4 ×10⁵ /M; Ka [13]: 3.33 ×10⁶ /M; Ka [14]: 1.89 ×10⁵ /M; Inhibition (qualitative) [3]: Active; Selectivity ratio [8]: 10; Ka [15]: 3 ×10⁴ /M; Activity (DNA [6]): Active; Ka [16]: 2.13 ×10⁵ /M; Ka (DNA [7]): 9.7 ×10⁴ /M; Ka [17]: 9.09 ×10⁵ /M
